Experimental data published in ChEMBL document CHEMBL1221364 (Bioorg Med Chem, 2010).

Tests used:
[1] = molecular target: Kappa-type opioid receptor (Homo sapiens, UniProt P41145); assay: Binding affinity to […] opioid receptor
[2] = molecular target: T1, D(4) dopamine receptor (Homo sapiens, UniProt P21917); assay: Binding affinity to dopamine D4 receptor
T1 sequence (P21917 whole entry): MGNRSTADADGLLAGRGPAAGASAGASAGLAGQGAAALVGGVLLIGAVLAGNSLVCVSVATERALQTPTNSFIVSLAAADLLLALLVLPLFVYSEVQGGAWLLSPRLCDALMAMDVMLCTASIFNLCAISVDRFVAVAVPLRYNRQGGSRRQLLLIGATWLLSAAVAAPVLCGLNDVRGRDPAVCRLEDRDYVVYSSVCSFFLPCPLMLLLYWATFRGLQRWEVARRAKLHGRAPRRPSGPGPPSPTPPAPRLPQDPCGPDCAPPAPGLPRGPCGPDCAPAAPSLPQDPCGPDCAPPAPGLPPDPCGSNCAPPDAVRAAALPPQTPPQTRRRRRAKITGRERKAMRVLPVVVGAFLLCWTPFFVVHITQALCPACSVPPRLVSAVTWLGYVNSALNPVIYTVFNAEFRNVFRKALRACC

[3] = Displacement of [3H]spiperone from D2 like receptor in pig striatal tissue by topcount scintillation counting; type: tissue-based, Sus scrofa, Striatum
How it was run: (§1)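 Porcine striatal membranes (P2 pellet, washed in 50 mM Tris pH 7.4), 75 µg protein per tube in 50 mM Hepes, 4 mM MgCl2, pH 7.4. Nonspecific binding was defined with 5 µM butaclamol. Incubation was 37 °C for 30 min, then filtration and scintillation counting. Ki was derived by Cheng-Prusoff and D2/D1 Ki compared.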

[4] = molecular target: T2, 5-hydroxytryptamine receptor 3A (Homo sapiens, UniProt P46098); assay: Binding affinity to 5HT3 receptor
T2 sequence (P46098 whole entry): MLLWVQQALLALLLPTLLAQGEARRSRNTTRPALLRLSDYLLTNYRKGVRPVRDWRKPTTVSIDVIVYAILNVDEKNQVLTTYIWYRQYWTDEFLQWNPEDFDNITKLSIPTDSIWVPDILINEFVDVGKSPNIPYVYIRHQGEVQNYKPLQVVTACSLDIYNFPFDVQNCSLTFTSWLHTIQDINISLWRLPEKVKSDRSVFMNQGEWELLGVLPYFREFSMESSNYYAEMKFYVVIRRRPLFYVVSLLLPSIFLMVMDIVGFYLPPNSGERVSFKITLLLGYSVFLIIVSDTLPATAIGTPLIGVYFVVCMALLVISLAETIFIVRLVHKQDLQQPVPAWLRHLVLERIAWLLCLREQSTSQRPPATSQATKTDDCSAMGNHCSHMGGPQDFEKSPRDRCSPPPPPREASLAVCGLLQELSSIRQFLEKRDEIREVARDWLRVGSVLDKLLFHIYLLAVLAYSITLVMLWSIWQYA

[5] = molecular target: T3, D(1A) dopamine receptor (Homo sapiens, UniProt P21728); assay: Agonist activity at human D1 receptor assessed as cAMP accumulation; type: functional
T3 sequence (P21728 whole entry): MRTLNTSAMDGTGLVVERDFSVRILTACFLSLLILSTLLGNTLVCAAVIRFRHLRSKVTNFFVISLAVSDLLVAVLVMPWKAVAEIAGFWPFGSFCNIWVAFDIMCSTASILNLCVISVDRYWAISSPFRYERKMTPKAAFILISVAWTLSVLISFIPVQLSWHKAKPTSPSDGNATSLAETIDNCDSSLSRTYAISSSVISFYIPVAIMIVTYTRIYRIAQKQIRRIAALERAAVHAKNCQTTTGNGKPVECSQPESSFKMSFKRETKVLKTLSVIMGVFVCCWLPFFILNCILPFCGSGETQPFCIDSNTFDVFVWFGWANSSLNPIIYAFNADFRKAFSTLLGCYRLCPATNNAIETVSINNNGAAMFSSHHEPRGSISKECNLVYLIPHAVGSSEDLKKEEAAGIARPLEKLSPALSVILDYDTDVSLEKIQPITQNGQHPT

[6] = molecular target: T4, Alpha-2C adrenergic receptor (Homo sapiens, UniProt P18825); assay: Binding affinity to adrenergic Alpha-2C receptor
T4 sequence (P18825 whole entry): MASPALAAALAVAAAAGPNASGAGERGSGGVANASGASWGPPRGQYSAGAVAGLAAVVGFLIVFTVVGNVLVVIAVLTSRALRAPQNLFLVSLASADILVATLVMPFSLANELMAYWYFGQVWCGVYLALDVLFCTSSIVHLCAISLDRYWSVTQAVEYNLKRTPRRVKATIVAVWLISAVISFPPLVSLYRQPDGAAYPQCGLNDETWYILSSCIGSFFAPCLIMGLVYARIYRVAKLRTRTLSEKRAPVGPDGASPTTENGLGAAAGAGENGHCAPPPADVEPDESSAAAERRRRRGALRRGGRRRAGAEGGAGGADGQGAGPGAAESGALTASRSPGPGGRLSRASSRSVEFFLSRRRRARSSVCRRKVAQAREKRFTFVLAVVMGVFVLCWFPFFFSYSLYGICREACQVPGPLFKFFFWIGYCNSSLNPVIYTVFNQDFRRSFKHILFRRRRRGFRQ

[7] = molecular target: D(1B) dopamine receptor (Homo sapiens, UniProt P21918); assay: Binding affinity to dopamine D5 receptor
D(1B) dopamine receptor, sequence (P21918 whole entry): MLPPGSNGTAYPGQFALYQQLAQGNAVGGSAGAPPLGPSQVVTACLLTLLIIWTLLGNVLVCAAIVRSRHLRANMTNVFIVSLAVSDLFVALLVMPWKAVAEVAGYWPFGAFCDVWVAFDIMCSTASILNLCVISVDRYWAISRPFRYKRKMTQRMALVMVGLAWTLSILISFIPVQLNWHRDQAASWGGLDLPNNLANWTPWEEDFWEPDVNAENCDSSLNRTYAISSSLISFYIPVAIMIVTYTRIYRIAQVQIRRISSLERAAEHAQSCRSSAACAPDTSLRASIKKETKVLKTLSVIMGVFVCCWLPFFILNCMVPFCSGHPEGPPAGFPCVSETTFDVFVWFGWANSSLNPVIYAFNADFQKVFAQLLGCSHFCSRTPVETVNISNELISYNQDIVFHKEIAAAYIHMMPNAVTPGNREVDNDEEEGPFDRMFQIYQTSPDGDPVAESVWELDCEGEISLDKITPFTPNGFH

[8] = molecular target: T5, Alpha-1A adrenergic receptor (Homo sapiens, UniProt P35348); assay: Binding affinity to adrenergic alpha1A receptor
T5 sequence (P35348 whole entry): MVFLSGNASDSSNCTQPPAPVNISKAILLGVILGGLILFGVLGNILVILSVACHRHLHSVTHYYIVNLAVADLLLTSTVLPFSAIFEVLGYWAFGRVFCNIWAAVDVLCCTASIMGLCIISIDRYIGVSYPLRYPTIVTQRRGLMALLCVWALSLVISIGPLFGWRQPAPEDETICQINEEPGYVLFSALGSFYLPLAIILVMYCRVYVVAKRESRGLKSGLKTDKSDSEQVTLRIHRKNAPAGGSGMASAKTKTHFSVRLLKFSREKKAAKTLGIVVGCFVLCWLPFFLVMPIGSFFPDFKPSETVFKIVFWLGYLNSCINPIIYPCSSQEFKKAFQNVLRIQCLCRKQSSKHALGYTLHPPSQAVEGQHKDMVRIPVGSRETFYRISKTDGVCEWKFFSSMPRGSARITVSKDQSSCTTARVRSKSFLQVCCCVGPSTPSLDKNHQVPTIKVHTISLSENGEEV

[9] = molecular target: T6, Alpha-2A adrenergic receptor (Homo sapiens, UniProt P08913); assay: Binding affinity to adrenergic alpha2A receptor
T6 sequence (P08913 whole entry): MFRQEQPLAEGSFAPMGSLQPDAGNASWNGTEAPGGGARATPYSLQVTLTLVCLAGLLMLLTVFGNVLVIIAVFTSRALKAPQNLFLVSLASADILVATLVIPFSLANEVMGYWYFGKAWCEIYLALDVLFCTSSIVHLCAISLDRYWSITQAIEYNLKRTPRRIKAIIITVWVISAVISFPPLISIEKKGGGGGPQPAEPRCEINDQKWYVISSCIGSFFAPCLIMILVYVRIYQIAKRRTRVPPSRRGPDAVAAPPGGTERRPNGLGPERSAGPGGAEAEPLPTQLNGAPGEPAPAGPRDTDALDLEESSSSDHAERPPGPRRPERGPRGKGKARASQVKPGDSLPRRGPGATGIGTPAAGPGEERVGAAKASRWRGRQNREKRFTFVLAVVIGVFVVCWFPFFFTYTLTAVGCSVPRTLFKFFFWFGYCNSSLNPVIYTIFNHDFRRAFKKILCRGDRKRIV

[10] = Displacement of [3H]SCH23390 from D1 like receptor in pig striatal tissue by topcount scintillation counting; type: tissue-based, Sus scrofa, Striatum; how it was run: as §1
[11] = molecular target: T3, D(1A) dopamine receptor; assay: Binding affinity to dopamine D1 receptor
[12] = molecular target: D(3) dopamine receptor (Homo sapiens, UniProt P35462); assay: Binding affinity to dopamine D3 receptor
D(3) dopamine receptor, sequence (P35462 whole entry): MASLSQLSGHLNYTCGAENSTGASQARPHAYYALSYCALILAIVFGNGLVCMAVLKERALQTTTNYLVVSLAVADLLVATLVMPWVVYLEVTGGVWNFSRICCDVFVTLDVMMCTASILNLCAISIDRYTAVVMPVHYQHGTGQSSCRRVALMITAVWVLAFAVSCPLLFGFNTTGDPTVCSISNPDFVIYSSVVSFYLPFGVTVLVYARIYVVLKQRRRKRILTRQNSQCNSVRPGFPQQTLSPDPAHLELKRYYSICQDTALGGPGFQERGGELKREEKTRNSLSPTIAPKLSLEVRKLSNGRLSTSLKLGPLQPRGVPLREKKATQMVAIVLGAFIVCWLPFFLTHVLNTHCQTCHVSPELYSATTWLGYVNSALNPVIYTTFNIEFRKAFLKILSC

[13] = molecular target: 5-hydroxytryptamine receptor 7 (Homo sapiens, UniProt P34969); assay: Binding affinity to 5HT7 receptor
5-hydroxytryptamine receptor 7, sequence (P34969 whole entry): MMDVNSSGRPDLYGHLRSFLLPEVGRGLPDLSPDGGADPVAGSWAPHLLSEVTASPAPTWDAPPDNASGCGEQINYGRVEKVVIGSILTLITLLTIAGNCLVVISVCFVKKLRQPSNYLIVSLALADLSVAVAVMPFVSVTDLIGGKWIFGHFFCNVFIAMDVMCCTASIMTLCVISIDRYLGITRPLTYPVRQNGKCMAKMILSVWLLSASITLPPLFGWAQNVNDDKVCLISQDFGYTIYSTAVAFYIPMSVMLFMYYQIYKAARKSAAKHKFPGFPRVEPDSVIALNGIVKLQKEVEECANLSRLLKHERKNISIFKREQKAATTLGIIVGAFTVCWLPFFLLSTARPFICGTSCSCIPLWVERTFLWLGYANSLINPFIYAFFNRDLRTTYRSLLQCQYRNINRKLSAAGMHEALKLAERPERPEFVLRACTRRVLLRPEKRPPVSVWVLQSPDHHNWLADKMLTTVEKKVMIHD

[14] = molecular target: T7, Alpha-2B adrenergic receptor (Homo sapiens, UniProt P18089); assay: Binding affinity to adrenergic alpha2B receptor
T7 sequence (P18089 whole entry): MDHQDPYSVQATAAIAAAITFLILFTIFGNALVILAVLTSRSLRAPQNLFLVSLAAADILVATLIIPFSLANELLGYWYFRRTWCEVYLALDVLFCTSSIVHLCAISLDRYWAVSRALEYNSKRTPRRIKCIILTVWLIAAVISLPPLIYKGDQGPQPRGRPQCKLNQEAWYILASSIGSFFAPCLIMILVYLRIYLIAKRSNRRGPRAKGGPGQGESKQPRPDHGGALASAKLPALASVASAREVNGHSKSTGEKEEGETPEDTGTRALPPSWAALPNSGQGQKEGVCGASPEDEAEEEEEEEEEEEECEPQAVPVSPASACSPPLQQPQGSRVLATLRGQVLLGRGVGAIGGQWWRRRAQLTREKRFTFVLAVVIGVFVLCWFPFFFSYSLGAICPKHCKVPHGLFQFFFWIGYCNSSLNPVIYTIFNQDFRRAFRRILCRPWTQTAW

[15] = species: Sus scrofa; assay: Selectivity ratio of Ki for pig D2-like receptor to Ki for pig D1-like receptor
How it was run: as §1, with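 “7.4. D1-like sites were labelled with 1 nM [3H]SCH-23390. D2-like sites were labelled with 0.15 nM [3H]spiperone plus 50 nM ketanserin.” for “7.4.”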

Kappa-type opioid receptor, sequence (P41145 whole entry): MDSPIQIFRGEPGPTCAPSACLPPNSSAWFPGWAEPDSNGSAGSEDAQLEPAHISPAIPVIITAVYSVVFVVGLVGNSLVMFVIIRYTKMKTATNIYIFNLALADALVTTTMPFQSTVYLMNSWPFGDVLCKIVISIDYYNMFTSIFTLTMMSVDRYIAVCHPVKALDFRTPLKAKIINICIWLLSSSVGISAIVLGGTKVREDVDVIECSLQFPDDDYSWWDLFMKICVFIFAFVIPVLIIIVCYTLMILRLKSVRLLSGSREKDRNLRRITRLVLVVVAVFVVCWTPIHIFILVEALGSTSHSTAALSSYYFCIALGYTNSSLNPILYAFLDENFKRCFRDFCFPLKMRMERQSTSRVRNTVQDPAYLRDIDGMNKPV

| SMILES | Ki [1] | Ki [2] | Ki [3] | Ki [4] | EC50 [5] | Ki [6] | Ki [7] | Ki [8] | Ki [9] | Ki [10] | Ki [11] | Ki [12] | Ki [13] | Ki [14] | Selectivity Index [15] |
| --- | --- | --- | --- | --- | --- | --- | --- | --- | --- | --- | --- | --- | --- | --- | --- |
| Oc1ccc2c(c1O)C[C@@H](c1ccccc1)[C@@H]1CCNC[C@@H]21 | 0.82 µM | 2.65 µM | 0.44 µM | 0.87 µM | 0.00064 µM | 0.0011 µM | 0.0028 µM | 0.34 µM | 0.0035 µM | 0.006 µM | 0.018 µM | 0.13 µM | 0.22 µM | 0.0064 µM |  |
| Oc1ccc2c(c1O)CC[C@@H]1CCNC[C@H]21 (relative stereo) |  |  | 2.8 µM |  |  |  |  |  |  | 6.8 µM |  |  |  |  | 0.4 |
| CN1CCc2cc(Cl)c(O)cc2[C@@H](c2ccccc2)C1 [SCH-23390] |  |  |  |  |  |  |  |  |  | 0.00079 µM |  |  |  |  |  |
| Oc1ccc2c(c1O)CC[C@@H]1CCNC[C@@H]21 (relative stereo) |  |  | 0.67 µM |  |  |  |  |  |  | 0.85 µM |  |  |  |  | 0.8 |
